Data published in ChEMBL document CHEMBL2429802, “Cytotoxic oxepinochromenone and flavonoids from the flower buds of Rosa rugosa” (J Nat Prod, 2013).

How the values were obtained:
Format in all cases: functional, cell-based
[1] = Cytotoxicity against human SH-SY5Y cells assessed as growth inhibition after 72 hrs by MTT assay
In short: (§1)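 2500 cells per well seeded in MEM medium and incubated 24 h. Medium then replaced with fresh medium containing compound at 100 to 1.5625 μM (six 2-fold dilutions). OD595 read after MTT on control wells at 0 and 72 h and on treated wells at 72 h. IC50 taken as the concentration inhibiting 50% of cell growth. Paclitaxel served as positive control.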

A549 = experiment: Cytotoxicity against human A549 cells assessed as growth inhibition after 72 hrs by MTT assay; conditions: A549, 72 h; in short: as §1
PC-3 = experiment: Cytotoxicity against human PC3 cells assessed as growth inhibition after 72 hrs by MTT assay; conditions: PC-3, 72 h; in short: as §1
NB-4 = experiment: Cytotoxicity against human NB4 cells assessed as growth inhibition after 72 hrs by MTT assay; conditions: NB-4, 72 h; in short: as §1
MCF7 = experiment: Cytotoxicity against human MCF7 cells assessed as growth inhibition after 72 hrs by MTT assay; conditions: MCF7, 72 h; in short: as §1

Compound	IC50 [1]	IC50 (A549)	IC50 (PC-3)	IC50 (NB-4)	IC50 (MCF7)
COc1ccc2c(c1CCO)O[C@@H](c1ccc(O)cc1O)CC2	> 10 µM	> 10 µM	> 10 µM	> 10 µM	> 10 µM
COc1cc2c(=O)cc(-c3ccc(O)c(O)c3)oc2c(C(C)=O)c1OC	4.3 µM	1.2 µM	8.4 µM	3.6 µM	2.8 µM
COC(=O)c1cc(O)cc2oc(-c3ccc(OC)cc3)cc(=O)c12	2.5 µM	6.7 µM	4.8 µM	2.2 µM	2.3 µM
O=C(OC[C@H]1O[C@@H](Oc2c(-c3ccc(O)cc3)oc3cc(O)cc(O)c3c2=O)[C@H](O)[C@@H](O)[C@@H]1O)c1ccc(O)cc1	8.2 µM	> 10 µM	> 10 µM	4.7 µM	7.3 µM
COc1cc2c(cc1OC)[C@@H](O)[C@H](c1ccc(O)cc1)CO2	> 10 µM	> 10 µM	> 10 µM	> 10 µM	> 10 µM
COc1ccc([C@@H]2COc3cc(OC)c(O)cc3[C@H]2O)cc1	> 10 µM	> 10 µM	> 10 µM	> 10 µM	> 10 µM
COc1c(O)ccc(C/C=C/c2ccc3c(c2)OCO3)c1OC	> 10 µM	> 10 µM	> 10 µM	> 10 µM	> 10 µM
COc1cc(/C=C/Cc2ccc(O)c(OC)c2OC)cc2c1OCO2	> 10 µM	> 10 µM	> 10 µM	> 10 µM	> 10 µM
COC(=O)[C@@]1(O)c2c(oc(-c3ccc(O)cc3)cc2=O)OC=C[C@@H]1O	> 10 µM	7.2 µM	6.8 µM	> 10 µM	> 10 µM
CC(=O)O[C@H]1C(=O)[C@@]2(C)[C@H]([C@H](OC(=O)c3ccccc3)[C@]3(O)C[C@H](OC(=O)[C@H](O)[C@@H](NC(=O)c4ccccc4)c4ccccc4)C(C)=C1C3(C)C)[C@]1(OC(C)=O)CO[C@@H]1C[C@@H]2O [PACLITAXEL]	0.2 µM				
